Converted amounts (≈) assume the structure as drawn.
Key:
[1] = Clearance in rat liver microsomes assessed as drug turnover level at 1 uM incubated for 30 mins in presence of NADPH; type: ADME, Microsome; settings: read-out: CLH
Procedure, shortened: (§1)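 Parent compound at 1 µM incubated with liver microsomes (0.25 mg/mL) in 66.7 mM potassium phosphate with 1 mM NADPH, 37 °C, 30 min; % turnover measured by LC/MS.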

[2] = Clearance in human liver microsomes assessed as drug turnover level at 1 uM incubated for 30 mins in presence of NADPH; type: ADME, Microsome; settings: read-out: CLH; procedure, shortened: as §1
[3] = Clearance in Sprague-Dawley rat at 0.5 mg/kg, iv by LC-MS method; type: ADME, organism-based; settings: in vivo
Procedure, shortened: (§2)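 Male Sprague-Dawley rats, two animals per study, dosed IV at 0.5 mg/kg as a solution in 100% DMSO. Unbound clearance calculated as total clearance divided by rat plasma fraction unbound (CLu = CL/fu).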

[4] = Unbound clearance in Sprague-Dawley rat at 0.5 mg/kg, iv by LC-MS method; type: ADME, organism-based; settings: in vivo; procedure, shortened: as §2
[5] = Aqueous equilibrium solubility at room temperature after 72 hrs at pH 7.4 by HPLC; type: physicochemical; settings: buffer
[6] = Apparent permeability in LLC-PK1 cells by LC-MS method; type: ADME, cell-based, Sus scrofa; settings: pig
Procedure, shortened: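 Passive permeability across LLCPK1 monolayers; apparent permeability (Papp) obtained by mass balance with LC/MS quantitation.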

[7] = Oral bioavailability in Sprague-Dawley rat at 2 mg/kg by LC-MS method; type: ADME, organism-based; settings: in vivo

Row | Structure (SMILES) | microsomal CLint at 1 µM [1] [µL/min/mg] | microsomal CLint at 1 µM [2] [µL/min/mg] | clearance [3] [mL/min/kg] | CL free [4] [mL/min/kg] | solubility thermodynamic at 72 h [5] [µg/mL] | Papp [6] [×10⁻⁶ cm/s] | bioavailability [7] [%]
1 | C[C@H](Nc1ncnc(N)c1C#N)c1nc2ccc(F)cc2c(C(=O)N(C)C)c1-c1ccccc1 | 426 | 198 | – | – | – | – | –
2 | C[C@H](Nc1ncnc(N)c1C#N)c1nc2ccc(F)cc2c(C(N)=O)c1-c1ccccc1 | < 14 | < 14 | 10 | – | – | – | –
3 | CC(C)NC(=O)c1c(-c2ccccc2)c([C@H](C)Nc2ncnc(N)c2C#N)nc2ccc(F)cc12 | < 14 | 51 | – | – | – | – | –
4 | CCNC(=O)c1c(-c2ccccn2)c([C@H](C)Nc2ncnc(N)c2C#N)nc2ccc(F)cc12 | < 14 | < 14 | 3.33 | 102 | – | – | –
5 | CNCCNC(=O)c1c(-c2ccccc2)c([C@H](C)Nc2ncnc(N)c2C#N)nc2ccc(F)cc12 | < 14 | < 14 | – | – | – | – | –
6 | CNCCNC(=O)c1c(-c2ccccn2)c([C@H](C)Nc2ncnc(N)c2C#N)nc2ccc(F)cc12 | < 14 | 33 | 16.7 | 468 | – | – | –
7 | C[C@H](Nc1ncnc(N)c1C#N)c1nc2ccc(F)cc2c(-c2ccccn2)c1-c1ccccn1 | 16 | 47 | – | – | – | – | –
8 | C[C@H](Nc1ncnc(N)c1C#N)c1nc2ccc(F)cc2c(C(=O)N2CCS(=O)(=O)CC2)c1-c1ccccc1 | 78 | 62 | – | – | – | – | –
9 | C[C@H](Nc1ncnc2[nH]cnc12)c1cc2ccc(F)cc2nc1-c1ccccn1 [AMG-319] | < 14 | < 14 | 5 | 45 | > 200 | 30 | 54
10 | CNC(=O)c1c(-c2ccccn2)c([C@H](C)Nc2ncnc(N)c2C#N)nc2cccc(F)c12 | < 14 | < 14 | 11.7 | 67 | 200 (≈ 452 µM) | 8 | 29
11 | CNC(=O)c1c(-c2ccccc2)c([C@H](C)Nc2ncnc(N)c2C#N)nc2ccc(F)cc12 | 15 | < 14 | 8.33 | 75 | – | – | –
12 | CNC(=O)c1c(-c2ccccn2)c([C@H](C)Nc2ncnc(N)c2C#N)nc2ccc(F)cc12 | < 14 | < 14 | 8.33 | 38.3 | 200 (≈ 452 µM) | 14.6 | 70
13 | C[C@H](Nc1ncnc(N)c1C#N)c1nc2ccc(F)cc2c(C(=O)N2CCNCC2)c1-c1ccccc1 | 50 | 82 | 15 | 1000 | – | – | –
14 | CCNC(=O)c1c(-c2ccccc2)c([C@H](C)Nc2ncnc(N)c2C#N)nc2ccc(F)cc12 | < 14 | 22 | – | – | – | – | –
15 | CC(Nc1ncnc(N)c1C#N)c1nc2ccc(F)cc2c(C(=O)N2CCNCC2)c1-c1ccccn1 (racemic) | 17 | 24 | – | – | – | – | –
16 | C[C@H](Nc1ncnc(N)c1C#N)c1nc2ccc(F)cc2c(C(=O)N2CC(O)C2)c1-c1ccccc1 | 49 | 40 | – | – | – | – | –
17 | CC(Nc1ncnc(N)c1C#N)c1nc2ccc(F)cc2c(C(=O)N2CC(O)C2)c1-c1ccccn1 (racemic) | < 14 | < 14 | – | – | – | – | –

From ChEMBL document CHEMBL4428047 (J Med Chem, 2016)
